Source: ChEMBL document CHEMBL4145669 (J Med Chem, 2018)
pEC50: −log10 of the molar value. Square brackets hold non-standard residues; d marks the D form. Peptide text beside a SMILES is read from it. hPhe = N[C@@H](CCc1ccccc1)C(=O)O; Nle = CCCC[C@H](N)C(=O)O; Dap = NC[C@H](N)C(=O)O

Columns and labels:
[1] = biological target: Melanocortin receptor 4 (Mus musculus, UniProt P56450); assay: Antagonist activity at mouse MC4R expressed in HEK293 cells assessed as reduction in NDP-MSH-induced response incubated for 2 hrs by AlphaScreen cAMP assay based Schild analysis; assay type: functional, cell-based; conditions: read-out: pA2 (converted)
[2] = biological target: Melanocortin receptor 5 (Mus musculus, UniProt P41149); assay: Inverse agonist activity at mouse MC5R expressed in HEK293 cells incubated for 2 hrs by AlphaScreen cAMP assay; assay type: functional, cell-based
How it was run: (§1)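 In the mouse MC5R HEK293 stable line, cells in IBMX-containing stimulation buffer with anti-cAMP acceptor beads were exposed to compound at up to 100 μM for 2 h at room temperature in the dark. Donor beads/biotinylated cAMP were then added for 2 h before AlphaScreen reading. Signal was normalized to basal response to give a percent difference from basal. Duplicate wells, ≥3 independent experiments.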

[3] = biological target: Melanocortin receptor 3 (Mus musculus) (UniProt P33033); assay: Agonist activity at mouse MC3R expressed in HEK293 cells at 100 uM incubated for 2 hrs by AlphaScreen cAMP assay relative to untreated control; assay type: functional, cell-based
[4] = species on record: Mus musculus; assay: Selectivity index, ratio of pA2 for antagonist activity at mouse MC3R expressed in HEK293 cells to pA2 for antagonist activity at mouse MC4R expressed in HEK293 cells; assay type: cell-based
[5] = biological target: Melanocortin receptor 3 (Mus musculus, UniProt P33033); assay: Antagonist activity at mouse MC3R expressed in HEK293 cells assessed as reduction in NDP-MSH-induced response incubated for 2 hrs by AlphaScreen cAMP assay based Schild analysis; assay type: functional, cell-based; conditions: read-out: pA2 (converted)
[6] = biological target: Melanocortin receptor 5 (Mus musculus) (UniProt P41149); assay: Inverse agonist activity at mouse MC5R expressed in HEK293 cells at 100 uM incubated for 2 hrs by AlphaScreen cAMP assay; assay type: functional, cell-based; how it was run: as §1
[7] = biological target: Melanocyte-stimulating hormone receptor (Mus musculus) (UniProt Q01727); assay: Agonist activity at mouse MC1R expressed in HEK293 cells incubated for 2 hrs by AlphaScreen cAMP assay relative to NDP-MSH; assay type: functional, cell-based
How it was run: (§2)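 HEK293 cells stably expressing mouse MC1R, about 90% confluent, were detached with Versene and suspended at 10,000 cells/μL in stimulation buffer (HBSS, 0.5 mM IBMX, 5 mM HEPES, 0.1% BSA, pH 7.4) with anti-cAMP acceptor beads. Compound was added for 2 h at room temperature in the dark, then donor beads/biotinylated cAMP in lysis buffer for 2 h, followed by AlphaScreen read. Doses went up to 100 μM in duplicate wells, ≥3 experiments. EC50 came from nonlinear regression, with efficacy as a percent of NDP-MSH.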

[8] = biological target: Melanocyte-stimulating hormone receptor (Mus musculus, UniProt Q01727); assay: Agonist activity at mouse MC1R expressed in HEK293 cells incubated for 2 hrs by AlphaScreen cAMP assay; assay type: functional, cell-based; how it was run: as §2
[9] = biological target: Melanocortin receptor 4 (Mus musculus) (UniProt P56450); assay: Agonist activity at mouse MC4R expressed in HEK293 cells at 100 uM incubated for 2 hrs by AlphaScreen cAMP assay relative to untreated control; assay type: functional, cell-based
[10] = biological target: Melanocortin receptor 4 (Mus musculus) (UniProt P56450); assay: Potency index, ratio of pA2 for test compound to pA2 for AGRP for antagonist activity at mouse MC4R expressed in HEK293 cells assessed as reduction in NDP-MSH-induced response incubated for 2 hrs by AlphaScreen cAMP assay based Schild analysis; assay type: functional, cell-based
[11] = biological target: Melanocyte-stimulating hormone receptor (Mus musculus) (UniProt Q01727); assay: Agonist activity at mouse MC1R expressed in HEK293 cells at 100 uM incubated for 2 hrs by AlphaScreen cAMP assay relative to NDP-MSH; assay type: functional, cell-based; how it was run: as §2

Sequence of Melanocortin receptor 5 (P41149 whole entry): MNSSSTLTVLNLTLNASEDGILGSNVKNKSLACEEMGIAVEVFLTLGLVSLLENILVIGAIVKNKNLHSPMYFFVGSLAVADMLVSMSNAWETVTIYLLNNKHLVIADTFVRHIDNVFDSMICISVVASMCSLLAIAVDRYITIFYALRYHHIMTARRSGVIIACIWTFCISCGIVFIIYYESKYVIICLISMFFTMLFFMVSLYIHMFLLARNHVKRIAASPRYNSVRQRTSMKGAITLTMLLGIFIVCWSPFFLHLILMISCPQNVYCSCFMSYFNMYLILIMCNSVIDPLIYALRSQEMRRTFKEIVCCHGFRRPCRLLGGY
Sequence of Melanocortin receptor 5 (Mus musculus) (P41149 whole entry): as above
Sequence of Melanocortin receptor 4 (Mus musculus) (P56450 whole entry): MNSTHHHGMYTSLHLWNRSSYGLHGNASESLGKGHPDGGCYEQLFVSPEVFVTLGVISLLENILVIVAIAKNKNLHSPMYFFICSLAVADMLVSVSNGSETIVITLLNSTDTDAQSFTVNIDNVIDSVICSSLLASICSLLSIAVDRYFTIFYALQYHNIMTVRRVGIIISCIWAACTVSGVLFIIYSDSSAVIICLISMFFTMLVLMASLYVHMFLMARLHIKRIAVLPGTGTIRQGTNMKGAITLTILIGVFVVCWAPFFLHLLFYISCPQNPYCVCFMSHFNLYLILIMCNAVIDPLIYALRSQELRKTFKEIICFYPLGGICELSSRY
Sequence of Melanocortin receptor 4 (P56450 whole entry): as above
Sequence of Melanocortin receptor 3 (P33033 whole entry): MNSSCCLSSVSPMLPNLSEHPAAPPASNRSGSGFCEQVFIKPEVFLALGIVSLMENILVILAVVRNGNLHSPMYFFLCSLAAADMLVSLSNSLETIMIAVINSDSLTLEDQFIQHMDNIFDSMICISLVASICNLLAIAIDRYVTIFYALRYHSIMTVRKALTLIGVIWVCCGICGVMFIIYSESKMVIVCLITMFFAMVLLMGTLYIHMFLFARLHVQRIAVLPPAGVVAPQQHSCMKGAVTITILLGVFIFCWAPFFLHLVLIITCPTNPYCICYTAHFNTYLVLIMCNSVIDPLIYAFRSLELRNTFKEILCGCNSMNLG
Sequence of Melanocortin receptor 3 (Mus musculus) (P33033 whole entry): as above
Sequence of Melanocyte-stimulating hormone receptor (Q01727 whole entry): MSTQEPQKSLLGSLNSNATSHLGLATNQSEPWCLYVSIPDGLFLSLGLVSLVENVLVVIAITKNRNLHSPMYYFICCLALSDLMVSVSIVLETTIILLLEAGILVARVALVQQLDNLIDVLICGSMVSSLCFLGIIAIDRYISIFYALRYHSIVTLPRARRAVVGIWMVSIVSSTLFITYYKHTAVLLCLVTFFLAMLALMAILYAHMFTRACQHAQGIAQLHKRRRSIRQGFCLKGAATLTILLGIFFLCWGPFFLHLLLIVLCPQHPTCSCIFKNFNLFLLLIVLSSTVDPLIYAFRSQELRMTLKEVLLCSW
Sequence of Melanocyte-stimulating hormone receptor (Mus musculus) (Q01727 whole entry, looked up): as the sequence (Q01727 whole entry) above

| Compound | Kb [1] [µM] | pEC50 [2] | Activity [3] [%] | Ratio [4] | Kb [5] [µM] | Activity [6] [%] | Activity [7] [%] | pEC50 [8] | Activity [9] [%] | Ratio [10] | Activity [11] [%] |
| --- | --- | --- | --- | --- | --- | --- | --- | --- | --- | --- | --- |
| C[C@@H]1NC(=O)[C@H](CN)NC(=O)[C@H](CCc2ccccc2)NC(=O)[C@H](Cc2ccccc2)NC(=O)[C@H](CCCNC(=N)N)NC(=O)[C@@H]2CCCN2C(=O)[C@H]2CCCN2C(=O)[C@H](Cc2ccccc2)NC1=O | 0.000794 | < 4.00 | < 20 | 100 | 0.0794 | < 20 | 70 | 6.25 | < 20 |  |  |
| CCCC[C@@H]1NC(=O)[C@H](CO)NC(=O)[C@H](CC(N)=O)NC(=O)[C@H](CCc2ccccc2)NC(=O)[C@H](Cc2ccccc2)NC(=O)[C@H](CCCNC(=N)N)NC(=O)[C@@H]2CCCN2C(=O)[C@H]2CCCN2C1=O (cyclo(RF[hPhe]NS[Nle][dP]P)) | 0.000631 | < 4.00 | < 20 | 790 | 0.501 | < 20 |  | < 4.00 | < 20 | 3 to 6 | < 20 |
| N=C(N)NCCC[C@@H]1NC(=O)[C@@H]2CCCN2C(=O)[C@H]2CCCN2C(=O)[C@H](Cc2ccccc2)NC(=O)[C@H](CO)NC(=O)[C@H](CN)NC(=O)[C@H](Cc2ccccc2)NC(=O)[C@H](Cc2ccccc2)NC1=O | 0.000794 | < 4.00 | < 20 | 170 | 0.158 | < 20 | 85 | 6.22 | < 20 |  |  |
| CCCC[C@@H]1NC(=O)[C@H](C)NC(=O)[C@H](CC(N)=O)NC(=O)[C@H](CCc2ccccc2)NC(=O)[C@H](Cc2ccccc2)NC(=O)[C@H](CCCNC(=N)N)NC(=O)[C@@H]2CCCN2C(=O)[C@H]2CCCN2C1=O | 0.00251 | < 4.00 | < 20 | 250 | 0.631 | < 20 |  | < 4.00 | < 20 |  | < 20 |
| N=C(N)NCCC[C@@H]1NC(=O)[C@H](Cc2ccccc2)NC(=O)[C@H](Cc2ccccc2)NC(=O)[C@H](CCCNC(=N)N)NC(=O)[C@@H]2CCCN2C(=O)[C@H]2CCCN2C(=O)[C@H](Cc2ccccc2)NC(=O)[C@H](CO)NC1=O | 0.001 | < 4.00 | < 20 | 79 | 0.0794 | < 20 |  | < 4.00 | < 20 |  | < 20 |
| CCCC[C@@H]1NC(=O)[C@H](C)NC(=O)[C@H](CCCNC(=N)N)NC(=O)[C@H](Cc2ccccc2)NC(=O)[C@H](Cc2ccccc2)NC(=O)[C@H](CCCNC(=N)N)NC(=O)[C@@H]2CCCN2C(=O)[C@H]2CCCN2C1=O (cyclo(RFFRA[Nle][dP]P)) | 0.000794 | < 4.00 | < 20 | 46 | 0.0316 | < 20 |  | < 4.00 | < 20 |  | < 20 |
| CCCC[C@@H]1NC(=O)[C@H](C)NC(=O)[C@H](CCCNC(=N)N)NC(=O)[C@H](CCc2ccccc2)NC(=O)[C@H](Cc2ccccc2)NC(=O)[C@H](CCCNC(=N)N)NC(=O)[C@@H]2CCCN2C(=O)[C@H]2CCCN2C1=O (cyclo(RF[hPhe]RA[Nle][dP]P)) | 0.00158 | < 4.00 | < 20 | 19 | 0.0316 | < 20 |  | < 4.00 | < 20 |  | < 20 |
| CCCC[C@@H]1NC(=O)[C@H](C)NC(=O)[C@H](CN)NC(=O)[C@H](CCc2ccccc2)NC(=O)[C@H](Cc2ccccc2)NC(=O)[C@H](CCCNC(=N)N)NC(=O)[C@@H]2CCCN2C(=O)[C@H]2CCCN2C1=O (cyclo(RF[hPhe][Dap]A[Nle][dP]P)) | 0.000794 | < 4.00 | < 20 | 250 | 0.2 | < 20 |  | < 4.00 | < 20 |  | < 20 |
| CCCC[C@@H]1NC(=O)[C@H](CO)NC(=O)[C@H](CN)NC(=O)[C@H](CCc2ccccc2)NC(=O)[C@H](Cc2ccccc2)NC(=O)[C@H](CCCNC(=N)N)NC(=O)[C@@H]2CCCN2C(=O)[C@H]2CCCN2C1=O (cyclo(RF[hPhe][Dap]S[Nle][dP]P)) | 0.000316 | < 4.00 | < 20 | 630 | 0.2 | < 20 |  | < 4.00 | < 20 | 3 to 6 | < 20 |
| CCCC[C@@H]1NC(=O)[C@H](CO)NC(=O)[C@H](CC(N)=O)NC(=O)[C@H](Cc2ccccc2)NC(=O)[C@H](Cc2ccccc2)NC(=O)[C@H](CCCNC(=N)N)NC(=O)[C@@H]2CCCN2C(=O)[C@H]2CCCN2C1=O (cyclo(RFFNS[Nle][dP]P)) | 0.00316 |  | < 20 | 79 | 0.251 | -35 | 75 | 5.59 | < 20 |  |  |
